We go through 15 molecules from ChEMBL document CHEMBL1821693, “A novel 3-arylethynyl-substituted pyrido[2,3,-b]pyrazine derivatives and pharmacophore model as Wnt2/β-catenin pathway inhibitors in non-small-cell lung cancer cell lines” (Bioorg Med Chem, 2011).

pIC50: −log10 of the molar value. The source made the active and inactive calls. No cut-off for these calls is given here.

As a reminder, the pIC50 is the IC50 on a negative log10 scale, so that one unit is a factor of ten. As usually defined, the inhibition is the share of the control response that was lost under treatment.

Assay [1] deals with A549. Briefly: Cytotoxicity against human A549 cells expressing Wnt2 after 24 to 72 hrs by MTS assay. Format: functional, cell-based. In short, it runs like this: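 Wnt2-overexpressing A549 cells (stable pUSEampWnt2, G418 selection) in RPMI-1640 with 10% FBS. Seeded at 8 × 10^3 cells/well and allowed ~24 h to attach. Exposed to a range of concentrations. Viability measured 24 h after treatment by MTS (30 min at 37 °C, A490); IC50 derived.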
Background: Tetrazolium dyes change colour on reduction, which living cells bring about.

The test system of assay [2] is A549. Briefly: Inhibition of total beta-catenin expression in human A549 whole cell extract at cytotoxicity IC50 by Western blot analysis. In kind it is functional, cell-based. Background: A western blot detects proteins with antibodies after separation by electrophoresis.
The subject of assay [3] is A549. Description: Inhibition of nucleus beta-catenin expression in human A549 cells at cytotoxicity IC50 by Western blot analysis. In kind it is functional, cell-based.
For assay [4], the system named is A549. Description: Inhibition of cytosolic beta-catenin expression in human A549 cells at cytotoxicity IC50 by Western blot analysis. In kind it is functional, cell-based.
Assay [5] is described as follows: Inhibition of Wnt2/beta-catenin signaling pathway in human A549 cells assessed as inhibition of Tcf/Lef transcriptional activity at cell proliferation IC50 after 24 hrs by dual luciferase reporter gene assay. The following applies: dose or concentration not given here. In kind it is cell-based. In short, it runs like this: (§1)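 A549/Wnt2 cells co-transfected by lipofection with pSuper-Topflash (eight TCF sites driving firefly luciferase) or mutant pSuperFopflash, plus pRL-TK renilla for normalization. Compounds added at 37 °C for 24 h. Lysates read by dual-luciferase assay. Firefly/renilla ratio reported as mean ± SEM of triplicates, relative to non-treated cells.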

The test system of assay [6] is A549. Briefly: Antiproliferative activity against human A549 cells expressing Wnt2 after 72 hrs by MTS assay. Format: functional, cell-based. As to conditions: for pIC50: A549, 72 h. In short, it runs like this: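 A549 cells stably transfected with pUSEampWnt2 (G418-selected), grown in RPMI-1640 with 10% FBS at 37 °C, 5% CO2. Seeded at 3 × 10^3 cells/well and allowed to attach ~24 h. Treated with a range of concentrations.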

In assay [7] the test system is A549. Briefly: Inhibition of cyclin D1 mRNA expression in human A549 cells expressing Wnt2 after 24 hrs by RT-PCR analysis. In kind it is functional, cell-based.
Assay [8] in a line: Inhibition of Wnt2/beta-catenin signaling pathway in human A549 cells assessed as inhibition of Tcf/Lef transcriptional activity after 24 hrs by dual luciferase reporter gene assay. Format: cell-based. As to conditions: A549, 24 h. In short, it runs like this:
as §1
For orientation: A reporter such as luciferase makes a cellular process visible.

Assay [9] deals with A549. Briefly: Ratio of IC50 for antiproliferative activity against human A549 cells to IC50 for cytotoxicity against human A549 cells. Format: functional. In outline: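 Ratio of two MTS IC50s in A549/Wnt2 cells. Proliferation: 3 × 10^3 cells/well, read at 72 h. Cytotoxicity: 8 × 10^3 cells/well, read 24 h after treatment.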

In turn, `COc1cc(C#Cc2nc3ncccc3nc2OCCCN(C)C)cc(OC)c1` had a pIC50 with A549 [1] of 6.42. Further, the inhibition result in the assay with A549 [2], in the assay with A549 [3] and in the assay with A549 [4] was “Active” throughout. Moreover, in assay [5], the inhibition was found to be 30%.
`Fc1cccc(C#Cc2nc3ncccc3nc2OCCN2CCCC2)c1`: in the assay with A549 [1], the pIC50 is 5.61. Moreover, the inhibition result in the assay with A549 [2], with A549 [3] and in the assay with A549 [4] was “Active” in each case. Further, in assay [5], the inhibition is 30%.
As to `COc1c(C[C@@H](C)OC(=O)Oc2ccc(O)cc2)c2c3c(C[C@@H](C)OC(=O)c4ccccc4)c(OC)c(=O)c4c(O)cc(OC)c(c5c(OC)cc(O)c(c1=O)c52)c43` [CALPHOSTIN C], the pIC50 with A549 [1] is 5.49.
In turn, `COc1cccc(C#Cc2nc3ncccc3nc2OCCCN(C)C)c1` showed a pIC50 with A549 [1] of 6.55. The inhibition entry with A549 [2], in the assay with A549 [3] and in the assay on A549 [4] was “Active” throughout. Also, the inhibition in assay [5] worked out at 30%.
Regarding `COc1ccc(C#Cc2nc3ncccc3nc2OCCN(C)C)c(C)c1`, the figures for the pIC50 in the assay on A549 [1] and in the assay on A549 [6] were 5.53 and 6.08, respectively. In addition, the figures for the inhibition result (in the assay on A549 [6]; in assay [5]) were “Dose-dependent effect” and 30%, respectively. Besides, the inhibition result with A549 [2], in the assay on A549 [3] and with A549 [4] was “Active” each time.
In turn, `CC(C)N(CCOc1nc2cccnc2nc1C#Cc1cccc(F)c1)C(C)C` showed a pIC50 with A549 [1] of 5.54. The inhibition result with A549 [2], in the assay on A549 [3], in the assay with A549 [4] and in the assay with A549 [7] was “Active” in each case. Besides, the inhibition in assay [5] came to 50%.
In the case of `CN(C)CCOc1nc2cccnc2nc1C#Cc1cccc(F)c1`, the results for the pIC50 with A549 [1] and with A549 [6] were 5.71 and 6.27, respectively. Moreover, the values for the inhibition result (with A549 [6]; in assay [5]) were “Dose-dependent effect” and 30%, respectively. Besides, the inhibition entry in the assay on A549 [2], with A549 [3], in the assay with A549 [4] and in the assay on A549 [7] was “Active” in each case.
`CN(C)c1cccc(COc2nc3cccnc3nc2C#Cc2ccccc2)c1` had a pIC50 in the assay with A549 [1] of 5.76. Moreover, the inhibition result with A549 [2], in the assay on A549 [3] and with A549 [4] was “Active” throughout. Also, the inhibition in assay [5] came to 30%.
`Cc1ccc(C#Cc2nc3ncccc3nc2OC(C)CN(C)C)cc1` (stereo unspecified) had a pIC50 in the assay on A549 [1] of 5.72. Further, the inhibition result with A549 [2], in the assay on A549 [3] and in the assay on A549 [4] was “Active” each time. In assay [5], the inhibition was 30%.
For `CN1CCCC(Oc2nc3cccnc3nc2C#Cc2ccccc2)C1` (stereo unspecified), the pIC50 in the assay with A549 [1] was 6.14. Also, the inhibition result in the assay on A549 [2], with A549 [3] and in the assay on A549 [4] was “Active” throughout. For the same molecule, the inhibition in assay [5] turned out to be 30%.
Take `CN(C)CCOc1nc2ccccc2nc1C#Cc1ccccc1`: the pIC50 in assay [8] was 6.12.
As to `COc1cccc(C#Cc2nc3ncccc3nc2Cl)c1`, in the assay with A549 [1], the pIC50 is 5.40. Besides, the inhibition result with A549 [2], with A549 [3] and in the assay on A549 [4] was “Active” throughout. Besides, the inhibition in [5] came out at 50%.
On to `CCN(CC)CCOc1nc2cccnc2nc1C#Cc1ccc(OC)cc1`, for which the pIC50 in the assay on A549 [1] was 6.19; with A549 [6], 6.68. Moreover, the inhibition result in the assay with A549 [6] is “Dose-dependent effect”; in [5], 50%. Also, the “Ratio IC50” value in the assay with A549 [9] is listed as 3.07. Besides, the inhibition entry in the assay with A549 [2], in the assay on A549 [3], in the assay on A549 [4] and with A549 [7] was “Active” each time.
On to `C(#Cc1nc2ncccc2nc1OCCc1ccccn1)c1ccccc1`, for which the values for the pIC50 (in the assay on A549 [1]; in assay [8]; with A549 [6]) were 6.70, 6.92 and 7.37, respectively. Moreover, the inhibition result was “Dose-dependent effect” in the assay with A549 [6] and 50% in [5]. Also, the inhibition entry in the assay on A549 [2], with A549 [3], in the assay on A549 [4] and in the assay on A549 [7] was “Active” in each case.
`C(#Cc1nc2ncccc2nc1OCCN1CCCC1)c1ccccc1` had a pIC50 in the assay with A549 [1] of 6.14. Also, the inhibition entry in the assay with A549 [2], in the assay with A549 [3] and in the assay on A549 [4] was “Active” throughout. For the same molecule, in assay [5], the inhibition worked out at 30%.
